{"data": "Measured values pooled from the literature", "PRKD3": "Serine/threonine-protein kinase D3 (PRKD3, Homo sapiens, UniProt O94806)", "CDK2": "Cyclin-dependent kinase 2 (CDK2, Homo sapiens, UniProt P24941)", "note": "Lines come from different studies, so protocols differ."}
{"SMILES": "C1=C/COCc2cc(ccc2OCCN2CCCC2)Nc2nccc(n2)-c2cccc(c2)COC/1", "target": "PRKD3", "test": "binding", "setting": "0.1 µM", "quantity": "remaining binding", "result": "89%"}
{"SMILES": "Cc1cc(=O)oc2cc(NC(=O)[C@H](CCCN=C(N)N)NC(=O)[C@H](CCCN=C(N)N)NC(=O)OCc3ccccc3)ccc12", "target": "Cathepsin B (CTSB, Homo sapiens, UniProt P07858)", "test": "enzyme activity, substrate, fluorescence", "setting": "pH 7.5", "quantity": "Km", "result": "468 µM"}
{"SMILES": "Cc1cc(S(=O)(=O)NCCO[C@H]2CC[C@H](CN3CCC(c4ccc5c(c4F)n(C)c(=O)n5C4CCC(=O)NC4=O)CC3)CC2)ccc1Nc1ncc(C(F)(F)F)c([C@H]2CC[C@@](C)(O)CC2)n1 (some centres unmarked)", "target": "CDK2", "test": "protein level, degrader, western blot", "system": "MKN-1", "quantity": "Dmax", "result": "86%"}
{"SMILES": "Cc1cc(O)c(-c2ccc([C@@H](C)CN(C)C)cc2)c2c1[nH]c(=O)c1sccc12", "target": "Mitogen-activated protein kinase 6 (MAPK6, Homo sapiens, UniProt Q16659)", "test": "enzyme activity, inhibitor", "setting": "0.1 µM", "quantity": "inhibition", "result": "2.75%"}
{"SMILES": "C#Cc1cc(-c2cc(Nc3nc(N[C@@H](C)c4ccc(F)cn4)ncc3Cl)n[nH]2)ccc1C=O", "target": "PRKD3", "test": "enzyme activity, inhibitor", "setting": "0.2 µM", "quantity": "inhibition", "result": "4.02%"}
{"SMILES": "NC/C(=C\\F)COc1cccc(Cn2c(=S)[nH]c(=O)c3[nH]cnc32)c1", "target": "Alpha-1A adrenergic receptor (Adra1a, Rattus norvegicus, UniProt P43140)", "test": "ligand displacement, radioligand", "setting": "10 µM", "quantity": "inhibition", "result": "< 50%"}
{"SMILES": "C[C@H]1CN(CC2CCN(c3ccc(C4CCC(=O)NC4=O)cc3F)CC2)CC[C@H]1NS(=O)(=O)c1ccc(Nc2ncc(C(F)(F)F)c(N3CCC[C@](C)(O)C3)n2)c(F)c1 (some centres unmarked)", "target": "CDK2", "test": "protein level, degrader, western blot", "system": "TOV21G", "quantity": "Dmax", "result": "93%"}
{"SMILES": "CCCCC(=O)Nc1ccc(-c2ccc3ncn(CCC)c(=O)c3c2)cn1", "target": "Serine/threonine-protein kinase TNNI3K (TNNI3K, Homo sapiens, UniProt Q59H18)", "test": "binding, competition with immobilised ligand", "setting": "0.5 µM", "quantity": "remaining binding", "result": "91%"}
